According to ChEMBL document CHEMBL1135613, “Soluble tetraarylporphyrin-platinum conjugates as cytotoxic and phototoxic antitumor agents” (J Med Chem, 2002):

Key:
Format in all cases: cell-based
Conditions in all cases: human
[1] = tested on: TCC-SUP; experiment: Cytotoxicity of compound in dark was determined at 1 uM in TCC-SUP transitional bladder cancer cells; No statistically significant cytotoxicity
[2] = tested on: TCC-SUP; experiment: Cytotoxicity of compound in light was determined at 1 uM in TCC-SUP transitional bladder cancer cells; Marked light-induced toxicity
[3] = tested on: TCC-SUP; experiment: Cytotoxicity of compound was determined from treated to that of control TCC-SUP cells
Outline: (§1)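 Kinetic (multiple-point) chemosensitivity assay: TCC-SUP cells (passage 56) seeded in microplates, drug added after 48 h at 1, 5 and 10 µM from 10 mM stocks, 0.1% (v/v) final solvent. Medium left unchanged; growth followed by absorbance at 578 nm up to 144 h. T/C corr. = (T−C0)/(C−C0)×100; cytocidal effect = (C0−T)/C0×100 when T<C0.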

[4] = tested on: TCC-SUP; experiment: Cytotoxicity of compound in dark was determined at 10 uM in TCC-SUP transitional bladder cancer cells; No statistically significant cytotoxicity
[5] = tested on: TCC-SUP; experiment: Cytotoxicity of compound in dark was determined at 5 uM in TCC-SUP transitional bladder cancer cells; No statistically significant cytotoxicity
[6] = tested on: TCC-SUP; experiment: Photoxicity of compound in light was determined at 1 uM in TCC-SUP transitional bladder cancer cells; Marked light-induced toxicity
[7] = tested on: TCC-SUP; experiment: Cytotoxicity of compound was determined from treated to that of control on the proliferation of TCC-SUP cells at 5 uM; outline: as §1
[8] = tested on: TCC-SUP; experiment: Cytocidal of compound was determined from 10 uM in TCC-SUP cells incubated for 144 hr; outline: as §1
[9] = tested on: TCC-SUP; experiment: Cytotoxicity of compound was determined from treated to that of control on the proliferation of TCC-SUP cells at 1 uM; outline: as §1

**Q.** With COCCOCCOc1ccc(-c2c3nc(c(-c4ccc(OCCOCCOC)cc4)c4ccc([nH]4)c(-c4ccc(OC(C(=O)O)C(=O)O)cc4)c4nc(c(-c5ccc(OCCOCCOC)cc5)c5ccc2[nH]5)C=C4)C=C3)cc1 as the compound, how does the Cytotoxicity [1] read?
**A.** No effect

**Q.** What about the Cytotoxicity [2] of the same compound?
**A.** Marked light-induced toxicity

**Q.** And the T/C corr [3]?
**A.** 37%

**Q.** COCCOCCOCCOCCOCCOCCOCCOCCOCCOCCOCCOCCOCCOCCOCCOCCOCCOc1ccc(-c2c3nc(c(-c4ccc(OCCOCCOCCOCCOCCOCCOCCOCCOCCOCCOCCOCCOCCOCCOCCOCCOCCOC)cc4)c4ccc([nH]4)c(-c4ccc(OC(C(=O)O)C(=O)O)cc4)c4nc(c(-c5ccc(OCCOCCOCCOCCOCCOCCOCCOCCOCCOCCOCCOCCOCCOCCOCCOCCOCCOC)cc5)c5ccc2[nH]5)C=C4)C=C3)cc1 was tested. Which Cytotoxicity [4] did it give?
**A.** No effect

**Q.** Which results are given for COCCOCCOCCOc1ccc(-c2c3nc(c(-c4ccc(OCCOCCOCCOC)cc4)c4ccc([nH]4)c(-c4ccc(OC(C(=O)O)C(=O)O)cc4)c4nc(c(-c5ccc(OCCOCCOCCOC)cc5)c5ccc2[nH]5)C=C4)C=C3)cc1?
**A.** Cytotoxicity [5]: No effect; Cytotoxicity [6]: Marked light-induced toxicity; T/C corr [3]: 37%

**Q.** With “Diammine[2-(4-{10,15,20-tris[4-(1,4,7,10-tetraoxaundecyl)phenyl]porphyrin-5-yl}phenoxy)malonato]platinum-(II)” as the compound, how does the T/C corr [7] read?
**A.** 2.8%

**Q.** What about the Cytocidal effect [8] of the same compound?
**A.** 17.1%

**Q.** And the T/C corr [9]?
**A.** 26.2%
